Here are results for two compounds from PMC3747510 (Scientific Reports, 2013).

One assay deals with MetRS2. Particulars: cited from earlier work.
In the next assay the test system is S. pneumoniae. Kind of assay: Broth microdilution MIC, S. pneumoniae. Format: cell-based. Particulars: Streptococcus pneumoniae, 24 h, read-out: MIC, Bacteria, S. pneumoniae. In short, it runs like this:
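S. pneumoniae clinical isolate, from paediatric community-acquired pneumonia. CLSI M7-A7 broth microdilution in Mueller Hinton broth with 2.5% lysed sheep blood, inoculum about 2 × 10^8 CFU/mL. Serial test-compound dilutions, 37°C for 24 h. MIC was the lowest concentration suppressing visible growth.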
(In broth dilution the organism is exposed to a series of concentrations in liquid medium.)

Values after ≈ are worked out from the molar mass of the structure shown.

With `C=C(F)c1sc(CNCCCNc2cc(O)c3ccccc3n2)c(C)c1Br` [REP8839], the “Activity towards MetRS2” value in the assay on MetRS2 is on record as “no activity”.
For the compound `CC1(C)S[C@@H]2[C@H](NC(=O)[C@H](N)c3ccccc3)C(=O)N2[C@H]1C(=O)O` [Ampicillin, reference compound], the MIC (usually the least concentration at which growth counts as inhibited) in the assay with S. pneumoniae is 0.0625 µg/mL (≈ 0.179 µM).
